One block for each compound: values may come before it. Calls of active or inactive are those of the source. The calls are words filed in the database; no cut-off is given here.
Experiments:
[1] = system: Mus musculus; experiment: Antiarrhythmic activity in calcium chloride-induced mouse arrhythmia model assessed as prolongation of time to conduct cardiac block at 10 pmol/kg, iv relative to control; type: functional, Heart
Method in brief: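 Mice received an intravenous infusion of CaCl2 after IV test compound. The read-out was time to cardiac conduction block, expressed as percent increase over control. Values are means of at least three experiments with standard deviation.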

[2] = Stability in rat plasma after 3 hrs; type: ADME, cell-free; details: read-out: Stability
Method in brief: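 Rat plasma incubation for 3 h; stability reported as percent of compound remaining.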

[3] = Half life in dog at 5 mg/kg, po; type: ADME, organism-based, Canis lupus familiaris; parameters: dose 5 mg/kg, route oral; details: in vivo
Method in brief: (§1)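 Dogs were dosed IV at 1 mg/kg and PO at 5 mg/kg; one compound was given 2.3 mg/kg IV and 7.8 mg/kg oral. Values are means of at least three animals, or two animals where no SD is given.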

[4] = system: Mus musculus; experiment: Oral bioavailability in CD1 mouse at 0.77 mg/kg; type: ADME, organism-based; details: in vivo
[5] = Cmax in dog at 5 mg/kg, po; type: ADME, organism-based, Canis lupus familiaris; parameters: dose 5 mg/kg, route oral; details: in vivo; method in brief: as §1
[6] = AUC in dog at 5 mg/kg, po; type: ADME, organism-based, Canis lupus familiaris; parameters: dose 5 mg/kg, route oral; details: plasma; method in brief: as §1
[7] = system: Canis familiaris; experiment: Volume of distribution at steady state in dog at 1 mg/kg, iv; type: ADME, organism-based, Canis lupus familiaris; parameters: dose 1 mg/kg, route intravenous; details: in vivo; method in brief: as §1
[8] = Tmax in CD1 mouse at 0.77 mg/kg, po; type: ADME, organism-based; parameters: dose 0.77 mg/kg, route oral; details: in vivo
[9] = system: Mus musculus; experiment: Antiarrhythmic activity in calcium chloride-induced mouse arrhythmia model assessed as prolongation of time to conduct cardiac block at 20 pmol/kg, iv relative to control; type: functional, Heart
Method in brief: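 A medium-throughput IV screen in the mouse CaCl2 infusion arrhythmia model (n = 7–11). Time to conduction block was expressed as percent of saline control.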

[10] = system: Canis familiaris; experiment: Half life in dog at 1 mg/kg, iv; type: ADME, organism-based, Canis lupus familiaris; parameters: dose 1 mg/kg, route intravenous; details: in vivo; method in brief: as §1
[11] = Half life in CD1 mouse at 0.77 mg/kg, iv; type: ADME, organism-based; parameters: dose 0.77 mg/kg, route intravenous; details: in vivo
Method in brief: (§2)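 CD-1 mice were dosed IV at a nominal 1 mg/kg (actual 0.77 mg/kg or 1.6 mg/kg for some compounds) and PO at 5 mg/kg. Parameters were derived from mean drug concentration, N = 3 animals/time point.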

[12] = Tmax in dog at 5 mg/kg, po; type: ADME, organism-based, Canis lupus familiaris; parameters: dose 5 mg/kg, route oral; details: in vivo
[13] = Cmax in CD1 mouse at 0.77 mg/kg, po; type: ADME, organism-based; parameters: dose 0.77 mg/kg, route oral; details: in vivo
[14] = system: Mus musculus; experiment: AUC in CD1 mouse at 5 mg/kg, po; details: in vivo
[15] = Half life in CD1 mouse at 0.77 mg/kg, po; type: ADME, organism-based; parameters: dose 0.77 mg/kg, route oral; details: in vivo
[16] = Volume of distribution at steady state in CD1 mouse at 0.77 mg/kg, iv; type: ADME, organism-based; parameters: dose 0.77 mg/kg, route intravenous; details: in vivo, read-out: Vdss; method in brief: as §2
[17] = Oral bioavailability in dog at 5 mg/kg; type: ADME, organism-based, Canis lupus familiaris; details: in vivo; method in brief: as §1
[18] = Tmax in dog at 7.8 mg/kg, po; type: ADME, organism-based, Canis lupus familiaris; parameters: dose 7.8 mg/kg, route oral; details: in vivo
[19] = Clearance in dog at 2.3 mg/kg, iv; type: ADME, organism-based, Canis lupus familiaris; parameters: dose 2.3 mg/kg, route intravenous; details: in vivo; method in brief: as §1
[20] = Half life in CD1 mouse at 5 mg/kg, po; details: in vivo
[21] = Oral bioavailability in dog at 7.8 mg/kg; type: ADME, organism-based, Canis lupus familiaris; details: in vivo; method in brief: as §1
[22] = Tmax in CD1 mouse at 5 mg/kg, po; details: in vivo
[23] = Cmax in CD1 mouse at 5 mg/kg, po; details: in vivo
[24] = system: Mus musculus; experiment: Antiarrhythmic activity in calcium chloride-induced mouse arrhythmia model assessed as prolongation of time to conduct cardiac block at 1 to 30 mg/kg, po relative to control; type: functional, organism-based; details: Heart
Method in brief: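 Compounds were given orally at 1–30 mg/kg to mice, which then received an intravenous CaCl2 infusion. The read-out was prolongation of time to conduction block versus control.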

[25] = AUC in dog at 7.8 mg/kg, po; type: ADME, organism-based, Canis lupus familiaris; parameters: dose 7.8 mg/kg, route oral; details: plasma; method in brief: as §1
[26] = Inhibition of CYP450; type: ADME
[27] = Volume of distribution at steady state in CD1 mouse at 1.6 mg/kg, iv; type: ADME, organism-based; parameters: dose 1.6 mg/kg, route intravenous; details: in vivo, read-out: Vdss; method in brief: as §2
[28] = Half life in CD1 mouse at 1.6 mg/kg, iv; type: ADME, organism-based; parameters: dose 1.6 mg/kg, route intravenous; details: in vivo; method in brief: as §2
[29] = system: Mus musculus; experiment: Oral bioavailability in CD1 mouse at 1.6 mg/kg; type: ADME, organism-based; details: in vivo
[30] = Half life in dog at 2.3 mg/kg, iv; type: ADME, organism-based, Canis lupus familiaris; parameters: dose 2.3 mg/kg, route intravenous; details: in vivo; method in brief: as §1
[31] = target: Voltage-gated inwardly rectifying potassium channel KCNH2 (Homo sapiens, UniProt Q12809); experiment: Inhibition of human ERG
[32] = Half life in dog at 7.8 mg/kg, po; type: ADME, organism-based, Canis lupus familiaris; parameters: dose 7.8 mg/kg, route oral; details: in vivo; method in brief: as §1
[33] = Volume of distribution at steady state in dog at 2.3 mg/kg, iv; type: ADME, organism-based, Canis lupus familiaris; parameters: dose 2.3 mg/kg, route intravenous; details: in vivo, read-out: Vdss; method in brief: as §1
[34] = system: Mus musculus; experiment: AUC in CD1 mouse at 5 mg/kg, po; details: in vivo; remark: listed apart in the source
[35] = Metabolic stability in rat liver microsomes assessed as half life; type: ADME, Microsome
[36] = Metabolic stability in human liver microsomes assessed as half life; type: ADME, Microsome
[37] = Cmax in dog at 7.8 mg/kg, po; type: ADME, organism-based, Canis lupus familiaris; parameters: dose 7.8 mg/kg, route oral; details: in vivo; method in brief: as §1
[38] = Oral bioavailability in CD1 mouse at 5 mg/kg; type: ADME, organism-based; details: in vivo; method in brief: as §2
[39] = Half life in CD1 mouse at 1 mg/kg, iv; type: ADME, organism-based; parameters: dose 1 mg/kg, route intravenous; details: in vivo; method in brief: as §2
[40] = Half life in CD1 mouse at 5 mg/kg, po; type: ADME, organism-based; parameters: dose 5 mg/kg, route oral; details: in vivo; method in brief: as §2
[41] = Volume of distribution at steady state in CD1 mouse at 1 mg/kg, iv; type: ADME, organism-based; parameters: dose 1 mg/kg, route intravenous; details: in vivo, read-out: Vdss; method in brief: as §2
[42] = Cmax in CD1 mouse at 5 mg/kg, po; type: ADME, organism-based; parameters: dose 5 mg/kg, route oral; details: in vivo; method in brief: as §2
[43] = AUC in CD1 mouse at 5 mg/kg, po; type: ADME, organism-based; parameters: dose 5 mg/kg, route oral; details: plasma; method in brief: as §2
[44] = Tmax in CD1 mouse at 5 mg/kg, po; type: ADME, organism-based; parameters: dose 5 mg/kg, route oral; details: in vivo; method in brief: as §2
[45] = Clearance in CD1 mouse at 1 mg/kg, iv; type: ADME, organism-based; parameters: dose 1 mg/kg, route intravenous; details: in vivo; method in brief: as §2

Sequence of Voltage-gated inwardly rectifying potassium channel KCNH2 (Q12809 whole entry): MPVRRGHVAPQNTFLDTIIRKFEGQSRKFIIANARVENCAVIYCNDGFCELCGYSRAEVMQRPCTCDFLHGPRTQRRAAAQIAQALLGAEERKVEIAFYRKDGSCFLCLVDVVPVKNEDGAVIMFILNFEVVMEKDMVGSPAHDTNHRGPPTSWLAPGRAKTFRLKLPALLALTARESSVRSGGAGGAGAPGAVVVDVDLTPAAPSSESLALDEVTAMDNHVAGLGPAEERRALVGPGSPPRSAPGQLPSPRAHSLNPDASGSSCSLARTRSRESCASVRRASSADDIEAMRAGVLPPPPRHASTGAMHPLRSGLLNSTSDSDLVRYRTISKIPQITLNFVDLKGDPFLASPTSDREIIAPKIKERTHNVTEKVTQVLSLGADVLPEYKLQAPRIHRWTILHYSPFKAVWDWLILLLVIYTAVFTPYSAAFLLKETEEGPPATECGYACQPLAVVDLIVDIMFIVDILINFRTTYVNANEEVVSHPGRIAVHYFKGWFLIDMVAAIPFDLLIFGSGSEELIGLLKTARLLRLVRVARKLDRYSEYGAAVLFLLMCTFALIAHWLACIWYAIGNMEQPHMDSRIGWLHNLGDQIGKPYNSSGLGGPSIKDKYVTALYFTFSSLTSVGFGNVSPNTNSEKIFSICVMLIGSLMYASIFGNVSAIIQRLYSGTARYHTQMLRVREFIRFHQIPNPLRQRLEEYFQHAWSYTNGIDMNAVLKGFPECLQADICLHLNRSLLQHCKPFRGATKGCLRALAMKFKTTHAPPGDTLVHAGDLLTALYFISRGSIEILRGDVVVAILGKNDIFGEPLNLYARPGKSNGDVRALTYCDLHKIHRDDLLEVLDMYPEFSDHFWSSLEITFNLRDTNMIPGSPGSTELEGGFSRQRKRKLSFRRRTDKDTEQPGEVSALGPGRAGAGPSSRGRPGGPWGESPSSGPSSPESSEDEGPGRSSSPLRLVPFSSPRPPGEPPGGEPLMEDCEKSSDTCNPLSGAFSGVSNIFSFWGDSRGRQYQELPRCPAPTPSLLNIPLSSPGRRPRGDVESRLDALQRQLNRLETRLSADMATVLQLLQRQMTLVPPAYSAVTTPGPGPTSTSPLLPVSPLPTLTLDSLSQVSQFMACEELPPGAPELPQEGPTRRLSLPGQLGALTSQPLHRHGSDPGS

SMILES: NCC(=O)N1C[C@H](NC(=O)c2ccccc2)C[C@H]1C(=O)O [DANEGAPTIDE]
Activity [1]: 206.6%
half-life [3]: 4 h
F [4]: 6%
Cmax [5]: 799 ng/mL
AUC [6]: 4790 ng·h/mL
remaining at 3 h [2]: 93%
Vdss [7]: 8 L/kg
Tmax [8]: 0.5 h
Activity [9]: 149.8%
t1/2 [10]: 6.3 h
half-life [11]: 1.6 h
Tmax [12]: 1.1 h
Cmax [13]: 26 ng/mL
AUC [14]: 73 ng·h/mL
half-life [15]: 1.9 h
Vd [16]: 2.7 L/kg
bioavailability [17]: 14%

SMILES: O=CNCC(=O)N1C[C@H](NC(=O)c2ccccc2)C[C@H]1C(=O)O
Tmax [18]: 1.4 h
Activity [1]: 170.4%
clearance [19]: 5 mL/min/kg
half-life [20]: 1.4 h
bioavailability [21]: 13%
remaining at 3 h [2]: 100%
Tmax [22]: 0.25 h
Cmax [23]: 89 ng/mL
Activity [24]: Active
AUC [25]: 3820 ng·h/mL
Activity [26]: Not Active
Vd [27]: 0.2 L/kg
half-life [28]: 0.4 h
F [29]: 2%
half-life [30]: 1.5 h
Activity [31]: Not Active
half-life [32]: 6.2 h
Vd [33]: 0.4 L/kg
AUC [34]: 144 ng·h/mL
half-life [35]: > 0.5 h
half-life [36]: > 0.5 h
Cmax [37]: 737 ng/mL

SMILES: NCC(=O)N1C[C@H](NC(=O)c2ccccc2)C[C@H]1C(=O)NC1CC1
Activity [1]: 196%
bioavailability [38]: 7%
half-life [39]: 2.1 h
half-life [40]: 1.2 h
Vd [41]: 0.6 L/kg
remaining at 3 h [2]: 96%
Activity [24]: Active
Cmax [42]: 87 ng/mL
AUC [43]: 305 ng·h/mL
Activity [26]: Not Active
Tmax [44]: 0.25 h
Activity [31]: Not Active
clearance [45]: 20 mL/min/kg
half-life [35]: > 0.5 h
half-life [36]: > 0.5 h

SMILES: CC(C)(C)NC(=O)[C@@H]1C[C@@H](NC(=O)c2ccccc2)CN1C(=O)CN
Activity [1]: 135.7%
remaining at 3 h [2]: 99%

SMILES: CC(C)NC(=O)[C@@H]1C[C@@H](NC(=O)c2ccccc2)CN1C(=O)CN
Activity [1]: 162%
bioavailability [38]: 6%
half-life [39]: 0.9 h
half-life [40]: 1.6 h
Vd [41]: 2 L/kg
remaining at 3 h [2]: 100%
Activity [24]: Active
Cmax [42]: 44 ng/mL
AUC [43]: 90 ng·h/mL
Activity [26]: Not Active
Tmax [44]: 0.25 h
Activity [31]: Not Active
clearance [45]: 58 mL/min/kg
half-life [35]: > 0.5 h
half-life [36]: > 0.5 h

SMILES: CNC(=O)[C@@H]1C[C@@H](NC(=O)c2ccccc2)CN1C(=O)CN
Activity [1]: 145%
remaining at 3 h [2]: 87%

SMILES: NCC(=O)N1C[C@H](NC(=O)c2ccccc2)C[C@H]1C(=O)NC1CCCC1
Activity [1]: 110.6%
remaining at 3 h [2]: 90%

SMILES: NCC(=O)N1C[C@H](NC(=O)c2ccccc2)C[C@H]1C(N)=O
Activity [1]: 193.2%
remaining at 3 h [2]: 27%

SMILES: CCNC(=O)[C@@H]1C[C@@H](NC(=O)c2ccccc2)CN1C(=O)CN
Activity [1]: 137.2%
remaining at 3 h [2]: 100%

SMILES: NCC(=O)N1C[C@H](NC(=O)c2ccccc2)C[C@H]1C(=O)NC1CCOCC1
Activity [1]: 99.4%
remaining at 3 h [2]: 81%

Now from value to compound, other results behind:

remaining at 3 h [2]: 100%
SMILES: CN(C)CC(=O)N1C[C@H](NC(=O)c2ccccc2)C[C@H]1C(=O)O
Activity [1]: 118.9%

remaining at 3 h [2]: 100%
SMILES: CNCC(=O)N1C[C@H](NC(=O)c2ccccc2)C[C@H]1C(=O)O
Activity [1]: 120.7%

remaining at 3 h [2]: 100%
SMILES: NCC(=O)N1C[C@H](NC(=O)c2ccccc2)C[C@H]1C(=O)N[C@@H]1CCOC1
Activity [1]: 143.5%

bioavailability [38]: 2%
half-life [39]: 0.3 h
half-life [40]: 1.2 h
Vd [41]: 0.3 L/kg
remaining at 3 h [2]: 100%
Cmax [42]: 38 ng/mL
AUC [43]: 66 ng·h/mL
Activity [26]: Not Active
Tmax [44]: 0.25 h
clearance [45]: 24 mL/min/kg
half-life [35]: > 0.5 h
half-life [36]: > 0.5 h
SMILES: CC(=O)NCC(=O)N1C[C@H](NC(=O)c2ccccc2)C[C@H]1C(=O)O
Activity [1]: 165.7%
Activity [24]: Active
Activity [31]: Not Active

remaining at 3 h [2]: 0%
SMILES: COC(=O)[C@@H]1C[C@@H](NC(=O)c2ccccc2)CN1C(=O)CNC(=O)OC(C)(C)C
Activity [1]: 166.3%

remaining at 3 h [2]: 89%
SMILES: CC(C)[C@@H](C)NC(=O)[C@@H]1C[C@@H](NC(=O)c2ccccc2)CN1C(=O)CN
Activity [1]: 120.1%

remaining at 3 h [2]: 100%
SMILES: CC(C)(C)OC(=O)NCC(=O)N1C[C@H](NC(=O)c2ccccc2)C[C@H]1C(=O)O
Activity [1]: 156.2%

Reference: ChEMBL document CHEMBL1153486, “Discovery of a class of potent gap-junction modifiers as novel antiarrhythmic agents” (Bioorg Med Chem Lett, 2009)
